# aDG glyco up: activators of alpha-DG glycosylation, primary screen, uHTS, Pro5-aDG cells, AlphaScreen. alpha-DG glycosylation AlphaScreen (IIH6); 0% Pro5, 100% B10-LARGE cell signal. 0.22% of 360,000 active. AID 624168, 2012. activation, % at 10 µM;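 active = activation of at least 8% versus controls, or a plate z-score of at least 8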;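 note: Pro5 are CHO cells carrying HIG-tagged alpha-DG that lacks glycosylation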
# Hep lipid drop: inhibitors of hepatocyte lipid droplet formation, primary screen, imaging, high-throughput imaging, BODIPY stain | AML12 mouse hepatocytes, oleate lipid droplets | inhibition, % at 6.5 µM | 0.4% of 240,000 active;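 active = lipid droplet intensity inhibited by at least 50%, with more than 500 cells counted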
#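 Assay system: AML12 mouse liver cells | Compound: 6.5 µM single-point dosing | Schedule: Overnight exposure | Technique: Fluorescence imaging, 20x objective, two fields per well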
# GRIN3A LBD mod: binders of NR3A ligand-binding domain, primary screen, biophysical, differential scanning fluorimetry, uHTS | Glutamate receptor ionotropic, NMDA 3A (GRIN3A) ligand-binding domain | Tm shift relative to glycine control, % at 25 µM | AID 1259313, 2017 | 2.5% of 340,000 active | NR3A LBD differential scanning fluorimetry, Tm shift; 0% = protein alone, 100% = glycine-bound protein;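 active = melting temperature shift of at least 10% of the positive control shift, at one fixed dose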
# NPR2 activator: human GC-B receptor activators, primary screen, HEK293 GC-B cells, cGMP TR-FRET, EC30 CNP | AID 1920062, 2024 | Atrial natriuretic peptide receptor 2 (Homo sapiens), P20594 | 0.11% of 370,000 active | 0% at EC30 CNP, 100% saturating CNP | activation, % at 10 µM;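 active = activation at 10 µM reaching about 35% in either raw or pattern-adjusted values, limit read from the data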
# NPR1 activator: GC-A stimulated cGMP production enhancers – HEK293 GC-A cells, cGMP TR-FRET, EC30 ANP, primary screen. Atrial natriuretic peptide receptor 1 (Homo sapiens), P16066. 0.14% of 370,000 active. 0% at EC30 ANP, 100% saturating ANP. activation, % at 10 µM; in the data active = activation above about 40%
# Target sequence (P16066 whole entry, looked up): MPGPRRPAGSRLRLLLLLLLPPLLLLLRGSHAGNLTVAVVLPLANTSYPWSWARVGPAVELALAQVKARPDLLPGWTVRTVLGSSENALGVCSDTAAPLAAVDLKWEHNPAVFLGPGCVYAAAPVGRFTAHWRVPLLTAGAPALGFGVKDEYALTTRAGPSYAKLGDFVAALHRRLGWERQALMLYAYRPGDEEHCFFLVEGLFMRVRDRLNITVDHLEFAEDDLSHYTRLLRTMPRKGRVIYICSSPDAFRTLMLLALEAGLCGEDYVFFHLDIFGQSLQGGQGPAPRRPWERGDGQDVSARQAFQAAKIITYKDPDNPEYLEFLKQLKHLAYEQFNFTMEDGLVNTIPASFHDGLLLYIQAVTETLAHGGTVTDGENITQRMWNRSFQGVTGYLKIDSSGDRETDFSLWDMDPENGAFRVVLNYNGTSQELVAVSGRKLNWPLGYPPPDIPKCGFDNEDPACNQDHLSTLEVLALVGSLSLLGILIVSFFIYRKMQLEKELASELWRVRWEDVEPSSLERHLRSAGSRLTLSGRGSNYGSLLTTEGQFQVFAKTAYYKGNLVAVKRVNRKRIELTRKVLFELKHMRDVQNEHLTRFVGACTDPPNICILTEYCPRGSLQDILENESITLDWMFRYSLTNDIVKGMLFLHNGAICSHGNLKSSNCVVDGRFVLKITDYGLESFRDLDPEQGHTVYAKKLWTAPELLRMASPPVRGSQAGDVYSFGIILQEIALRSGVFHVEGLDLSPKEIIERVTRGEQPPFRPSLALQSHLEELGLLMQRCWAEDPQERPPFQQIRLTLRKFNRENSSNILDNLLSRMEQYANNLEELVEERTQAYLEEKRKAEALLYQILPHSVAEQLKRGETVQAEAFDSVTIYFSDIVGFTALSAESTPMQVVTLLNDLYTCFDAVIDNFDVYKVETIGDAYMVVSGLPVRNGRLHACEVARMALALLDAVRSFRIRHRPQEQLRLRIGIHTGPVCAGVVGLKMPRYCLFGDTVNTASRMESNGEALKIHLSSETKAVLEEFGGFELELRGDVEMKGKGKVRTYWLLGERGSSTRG
# GASC-1 inh: inhibitors of GASC-1 histone demethylase, primary screen, biochemical, fluorescence, DELFIA europium. Lysine-specific demethylase 4C (Homo sapiens), Q9H3R0. inhibition, % at 2.35 µM. 0.069% of 330,000 active. GST-JMJD2C(1-420) H3K9me3 demethylation;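 active = more than half of a compound's replicate wells show inhibition beyond 50%, single wells judged on their own value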;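 note: signal counts dimethyl H3K9 product captured on neutravidin plate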
# Hits are given with their value; . = inactive; / = not tested or not shown. In the library only some 3% were active in any assay of this set; here they are far more common.
SMILES,aDG glyco up,Hep lipid drop,GRIN3A LBD mod,NPR2 activator,NPR1 activator,GASC-1 inh
CC(=O)N1CCN(c2ccc(NC(=O)c3ccc(Cl)c([N+](=O)[O-])c3)cc2)CC1,.,.,14.7,.,.,.
O=[N+]([O-])c1cc(Cl)cc2c1nc(NCCO)c1ccccc12,.,.,13.2,.,.,.
O=C(Cn1nnc(-c2ccccc2)n1)N/N=C/c1cc([N+](=O)[O-])c(Cl)cc1Cl,.,.,16.1,.,.,.
CC(=O)CC[C@H]1CC[C@]2(CCCN(C(=O)c3ccc4ccccc4n3)C2)O1,/,/,/,.,.,/
O=C(Nc1cccc(F)c1)Nc1ccc2c(c1)C(=O)OC2,.,.,14,.,.,.
Nc1nc(N)c2sc3nc(C(F)(F)F)cc(C(F)(F)F)c3c2n1,.,.,32,.,.,.
C=CCn1c(O)c(N=Nc2ccccc2O)c2ccccc21,.,/,15,.,.,.
Cc1cccnc1Nc1nc(-c2ccc(O)c(O)c2)cs1,.,.,28,.,.,.
COC(=O)C1CN(Cc2cn(Cc3ccc(OC)cc3)nn2)CCS(=O)(=O)N1Cc1ccc(Cl)cc1 (stereo not drawn),/,/,/,.,.,/
c1ccc(-c2nc3c4ccccc4ccn3c2CC2CCCCC2)cc1,.,/,/,.,.,/
Nc1ccc(C(=O)NN2C(=O)[C@H](Cl)C2c2ccc(Cl)cc2)cc1 (stereo partly drawn),.,/,.,.,.,/
COc1cc(-n2c(C)nc3cc(C(=O)N4CCCC4)ccc32)cc(OC)c1OC,/,/,/,.,.,/
O=[N+]([O-])c1cc(C(F)(F)F)cc([N+](=O)[O-])c1NCCNC(=S)Nc1ccc(Cl)c(Cl)c1,.,.,26,.,.,.
COc1cc([N+](=O)[O-])ccc1NC(=O)CCCOc1ccc(C)cc1,.,/,.,.,.,.
CCc1ccc(C(=O)Cn2ncc(Cl)c(Cl)c2=O)cc1,.,/,.,.,59.9,.
CCCOC(=O)c1ccc(Oc2cn[nH]c2-c2ccc(OCC)cc2O)cc1,.,.,16,.,.,.
Cc1cccc(C)c1NC(=O)COC(=O)c1ccc2[nH]c3c(c2c1)CCCC3,.,.,.,.,.,.
Cc1ccc(N=Nc2c(N)nn3c(N)c(C#N)c(C)nc23)cc1,.,.,26.0,.,.,.
O=C(CSc1nnc(-c2ccc(O)cc2)o1)Nc1ccccc1,.,.,14,.,.,.
Cc1cccc(C(=O)Nc2ccc(C(=O)/C=C/c3ccncc3)cc2)c1,.,.,16,.,.,.
CCOC(=O)c1cccc(-c2cc(C(=O)OC)c3n(c2=O)CCC3)c1,/,/,/,.,.,/
COc1ccc(NC(=O)/C=C/C(=O)O)c([N+](=O)[O-])c1,.,.,.,.,.,.
O=C(CSc1ccccn1)c1ccc(F)cc1,.,/,.,.,.,.
O=C(Nc1ccc(Br)cc1)Nc1ccccc1F,.,.,.,.,.,.
CCc1cccc(CC)c1NC(=O)NC1CCCCC1,.,.,12.7,.,.,.
O=C(NCc1ccc2c(c1)OCO2)C1CC(=O)N(CCc2ccc(Cl)cc2)C1 (stereo not drawn),.,.,12,.,.,.
O=C(CCCCCN1C(=O)C2C3C=CC(C3)C2C1=O)Nc1cc(F)cc(F)c1 (stereo not drawn),/,/,/,.,.,/
COc1ccc(-c2csc(Nc3cc(C)ccn3)n2)cc1C,.,.,.,.,.,.
